According to ChEMBL document CHEMBL3603780, “Discovery of thieno[3,2-c]pyridin-4-amines as novel Bruton's tyrosine kinase (BTK) inhibitors” (Bioorg Med Chem, 2015):

What was measured:
[1] = target: Tyrosine-protein kinase BTK (Homo sapiens, UniProt Q06187); test: Inhibition of human recombinant BTK incubated for 5 mins by HTRF kinase assay
[2] = target: Vascular endothelial growth factor receptor 2 (Homo sapiens, UniProt P35968); test: Inhibition of KDR (unknown origin) using poly (Glu-Tyr, 4:1) substrate incubated for 60 mins by ELISA method
Sequence of Vascular endothelial growth factor receptor 2 (P35968 whole entry): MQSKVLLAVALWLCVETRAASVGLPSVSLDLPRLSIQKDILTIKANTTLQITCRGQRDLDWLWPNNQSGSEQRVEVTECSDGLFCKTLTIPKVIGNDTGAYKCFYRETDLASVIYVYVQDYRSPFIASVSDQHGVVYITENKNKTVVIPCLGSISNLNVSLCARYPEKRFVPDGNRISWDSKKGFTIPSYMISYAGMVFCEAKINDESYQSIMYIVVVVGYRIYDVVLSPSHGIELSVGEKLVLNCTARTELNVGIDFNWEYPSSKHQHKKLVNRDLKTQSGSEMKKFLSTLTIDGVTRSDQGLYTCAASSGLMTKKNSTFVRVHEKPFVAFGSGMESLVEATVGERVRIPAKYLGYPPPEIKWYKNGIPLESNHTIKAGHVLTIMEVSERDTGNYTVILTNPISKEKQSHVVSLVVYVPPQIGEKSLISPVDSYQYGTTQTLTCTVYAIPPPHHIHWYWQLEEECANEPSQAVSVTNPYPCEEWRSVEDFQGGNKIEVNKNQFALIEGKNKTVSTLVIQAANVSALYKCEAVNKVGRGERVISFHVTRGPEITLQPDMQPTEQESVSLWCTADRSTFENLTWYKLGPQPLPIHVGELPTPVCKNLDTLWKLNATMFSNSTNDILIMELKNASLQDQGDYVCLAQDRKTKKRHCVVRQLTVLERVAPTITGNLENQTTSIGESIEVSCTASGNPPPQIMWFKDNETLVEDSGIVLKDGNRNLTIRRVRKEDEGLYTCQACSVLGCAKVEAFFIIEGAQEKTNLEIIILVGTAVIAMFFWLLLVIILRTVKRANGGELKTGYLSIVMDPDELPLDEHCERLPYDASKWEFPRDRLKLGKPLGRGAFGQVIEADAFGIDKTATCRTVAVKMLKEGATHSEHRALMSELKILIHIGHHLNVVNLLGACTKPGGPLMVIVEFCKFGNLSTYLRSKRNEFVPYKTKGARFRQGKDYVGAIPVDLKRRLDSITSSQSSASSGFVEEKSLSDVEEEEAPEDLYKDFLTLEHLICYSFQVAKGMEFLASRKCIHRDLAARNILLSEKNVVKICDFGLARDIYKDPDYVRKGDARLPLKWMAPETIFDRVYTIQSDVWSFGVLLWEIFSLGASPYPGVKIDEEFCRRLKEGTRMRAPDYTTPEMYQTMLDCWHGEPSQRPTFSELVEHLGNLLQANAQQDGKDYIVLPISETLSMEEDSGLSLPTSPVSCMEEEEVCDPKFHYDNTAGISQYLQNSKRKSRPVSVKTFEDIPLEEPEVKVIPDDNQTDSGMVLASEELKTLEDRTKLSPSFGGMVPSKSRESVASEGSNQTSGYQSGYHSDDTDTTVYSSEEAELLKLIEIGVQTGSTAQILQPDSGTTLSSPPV
Procedure, shortened: (§1)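 ELISA on wells precoated overnight at 37 °C with 0.2 mg/mL poly(Glu-Tyr, 4:1). Kinase and 0.01 mmol/L ATP in reaction medium, plus inhibitor at various concentrations in 1% DMSO, were reacted for 60 min at 37 °C. Anti-phosphotyrosine antibody and HRP anti-mouse IgG followed, with TMB read-out stopped by 2 M H2SO4 and OD at 450 nm. IC50 came from regression of concentration/inhibition data.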

[3] = target: Hepatocyte growth factor receptor (Homo sapiens, UniProt P08581); test: Inhibition of c-MET (unknown origin) using poly (Glu-Tyr, 4:1) substrate incubated for 60 mins by ELISA method; procedure, shortened: as §1
Sequence of Hepatocyte growth factor receptor (P08581 whole entry): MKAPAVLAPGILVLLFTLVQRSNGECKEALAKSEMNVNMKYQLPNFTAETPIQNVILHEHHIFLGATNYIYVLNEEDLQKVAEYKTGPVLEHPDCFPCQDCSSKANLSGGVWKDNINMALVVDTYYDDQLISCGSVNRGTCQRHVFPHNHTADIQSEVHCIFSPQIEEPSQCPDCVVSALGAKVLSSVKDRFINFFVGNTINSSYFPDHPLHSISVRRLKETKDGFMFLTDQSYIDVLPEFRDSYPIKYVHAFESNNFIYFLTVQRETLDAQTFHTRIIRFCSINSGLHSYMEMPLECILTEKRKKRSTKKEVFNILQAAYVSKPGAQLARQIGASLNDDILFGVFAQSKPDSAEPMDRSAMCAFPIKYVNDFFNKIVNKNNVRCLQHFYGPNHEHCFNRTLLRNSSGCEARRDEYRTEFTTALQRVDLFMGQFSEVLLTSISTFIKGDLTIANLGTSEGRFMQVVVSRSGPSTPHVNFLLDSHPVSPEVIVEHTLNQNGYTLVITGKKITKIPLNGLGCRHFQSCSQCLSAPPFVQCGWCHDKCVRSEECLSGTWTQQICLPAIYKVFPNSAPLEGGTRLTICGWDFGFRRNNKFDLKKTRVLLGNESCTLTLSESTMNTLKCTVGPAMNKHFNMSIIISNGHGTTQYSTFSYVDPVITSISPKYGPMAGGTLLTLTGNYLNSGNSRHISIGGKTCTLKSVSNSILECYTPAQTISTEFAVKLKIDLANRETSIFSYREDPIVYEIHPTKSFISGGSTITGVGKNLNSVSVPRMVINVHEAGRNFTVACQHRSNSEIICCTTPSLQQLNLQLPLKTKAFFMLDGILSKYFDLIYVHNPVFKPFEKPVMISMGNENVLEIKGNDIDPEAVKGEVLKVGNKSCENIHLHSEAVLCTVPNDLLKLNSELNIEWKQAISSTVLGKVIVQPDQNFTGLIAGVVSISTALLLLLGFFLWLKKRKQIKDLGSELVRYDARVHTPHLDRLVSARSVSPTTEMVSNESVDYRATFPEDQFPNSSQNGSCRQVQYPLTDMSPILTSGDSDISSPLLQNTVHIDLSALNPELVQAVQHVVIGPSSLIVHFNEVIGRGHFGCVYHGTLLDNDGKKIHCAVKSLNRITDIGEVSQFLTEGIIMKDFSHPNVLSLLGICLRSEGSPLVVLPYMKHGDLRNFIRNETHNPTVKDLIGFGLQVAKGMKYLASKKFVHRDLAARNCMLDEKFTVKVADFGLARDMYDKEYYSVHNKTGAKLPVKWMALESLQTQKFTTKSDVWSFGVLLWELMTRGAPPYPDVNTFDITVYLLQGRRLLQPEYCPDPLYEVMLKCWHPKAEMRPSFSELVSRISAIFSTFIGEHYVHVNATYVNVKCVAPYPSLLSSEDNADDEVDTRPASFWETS

[4] = target: T1, Tyrosine-protein kinase JAK3 (Homo sapiens, UniProt P52333); test: Inhibition of JAK3 (unknown origin) using poly (Glu-Tyr, 4:1) substrate incubated for 60 mins by ELISA method; procedure, shortened: as §1
T1 sequence (P52333 whole entry): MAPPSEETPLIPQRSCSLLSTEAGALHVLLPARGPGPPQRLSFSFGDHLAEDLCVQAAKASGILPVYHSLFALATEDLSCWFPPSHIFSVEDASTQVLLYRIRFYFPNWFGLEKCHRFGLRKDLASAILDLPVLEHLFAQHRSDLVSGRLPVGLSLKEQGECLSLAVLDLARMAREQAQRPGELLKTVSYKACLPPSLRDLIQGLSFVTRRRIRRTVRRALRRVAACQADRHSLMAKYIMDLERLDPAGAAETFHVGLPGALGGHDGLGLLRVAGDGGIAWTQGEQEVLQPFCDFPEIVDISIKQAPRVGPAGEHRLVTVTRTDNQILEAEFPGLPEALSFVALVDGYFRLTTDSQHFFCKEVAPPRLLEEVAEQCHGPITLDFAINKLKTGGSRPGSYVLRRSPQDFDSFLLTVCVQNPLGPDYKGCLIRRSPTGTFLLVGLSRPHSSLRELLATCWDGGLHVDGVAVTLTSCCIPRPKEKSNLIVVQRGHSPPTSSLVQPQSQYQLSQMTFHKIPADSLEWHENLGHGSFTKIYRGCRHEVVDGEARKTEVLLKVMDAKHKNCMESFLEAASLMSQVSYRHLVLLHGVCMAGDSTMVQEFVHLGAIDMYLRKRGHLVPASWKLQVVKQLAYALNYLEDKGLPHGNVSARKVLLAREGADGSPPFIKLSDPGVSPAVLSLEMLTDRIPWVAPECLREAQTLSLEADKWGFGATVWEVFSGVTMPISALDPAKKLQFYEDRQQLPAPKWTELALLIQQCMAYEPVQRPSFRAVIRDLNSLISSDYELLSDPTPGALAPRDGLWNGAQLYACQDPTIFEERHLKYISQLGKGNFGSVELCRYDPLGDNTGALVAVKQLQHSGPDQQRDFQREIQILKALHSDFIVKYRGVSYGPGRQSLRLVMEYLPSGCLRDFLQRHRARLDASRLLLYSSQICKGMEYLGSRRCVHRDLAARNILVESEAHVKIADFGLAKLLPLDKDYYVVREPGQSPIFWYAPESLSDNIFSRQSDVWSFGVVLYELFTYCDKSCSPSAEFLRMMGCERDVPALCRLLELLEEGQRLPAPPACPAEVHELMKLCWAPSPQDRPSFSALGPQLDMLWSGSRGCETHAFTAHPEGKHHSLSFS

[5] = target: Tyrosine-protein kinase JAK2 (Homo sapiens, UniProt O60674); test: Inhibition of JAK2 (unknown origin) using poly (Glu-Tyr, 4:1) substrate incubated for 60 mins by ELISA method; procedure, shortened: as §1
Sequence of Tyrosine-protein kinase JAK2 (O60674 whole entry): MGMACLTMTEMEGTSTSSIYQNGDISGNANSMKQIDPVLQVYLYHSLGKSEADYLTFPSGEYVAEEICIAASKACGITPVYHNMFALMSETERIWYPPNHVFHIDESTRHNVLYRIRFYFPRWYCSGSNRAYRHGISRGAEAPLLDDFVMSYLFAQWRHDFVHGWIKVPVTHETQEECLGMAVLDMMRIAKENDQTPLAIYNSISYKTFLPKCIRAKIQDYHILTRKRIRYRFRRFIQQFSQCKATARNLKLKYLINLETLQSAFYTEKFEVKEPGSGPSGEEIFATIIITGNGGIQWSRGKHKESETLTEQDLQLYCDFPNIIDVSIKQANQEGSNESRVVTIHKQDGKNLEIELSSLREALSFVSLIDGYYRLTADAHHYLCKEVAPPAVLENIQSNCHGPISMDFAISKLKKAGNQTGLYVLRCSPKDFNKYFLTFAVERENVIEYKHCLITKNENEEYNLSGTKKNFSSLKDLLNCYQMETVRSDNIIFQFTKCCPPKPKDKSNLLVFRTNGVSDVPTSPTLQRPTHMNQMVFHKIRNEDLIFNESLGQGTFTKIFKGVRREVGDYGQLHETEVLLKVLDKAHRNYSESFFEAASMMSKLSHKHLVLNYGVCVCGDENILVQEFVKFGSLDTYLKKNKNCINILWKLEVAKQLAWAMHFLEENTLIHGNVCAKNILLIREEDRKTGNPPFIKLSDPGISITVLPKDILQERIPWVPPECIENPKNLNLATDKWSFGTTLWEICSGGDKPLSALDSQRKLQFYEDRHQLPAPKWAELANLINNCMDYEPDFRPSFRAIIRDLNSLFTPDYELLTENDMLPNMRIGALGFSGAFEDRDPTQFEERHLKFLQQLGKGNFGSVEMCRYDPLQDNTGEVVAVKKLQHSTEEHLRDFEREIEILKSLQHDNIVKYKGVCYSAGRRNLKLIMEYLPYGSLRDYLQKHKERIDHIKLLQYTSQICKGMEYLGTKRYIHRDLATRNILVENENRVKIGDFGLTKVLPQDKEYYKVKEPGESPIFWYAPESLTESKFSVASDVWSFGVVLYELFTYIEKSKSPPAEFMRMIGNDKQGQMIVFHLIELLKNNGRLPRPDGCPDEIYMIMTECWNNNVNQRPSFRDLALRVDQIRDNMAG

[6] = Clearance in Sprague-Dawley rat at 10 mg/kg, po by LC-MS/MS method; type: ADME, organism-based; details: in vivo
Procedure, shortened: (§2)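 Male SD rats, 3 per route (180-240 g), dosed 2.5 mg/kg iv or 10 mg/kg po at 5 mL/kg. Blood was sampled from 2 min to 24 h, centrifuged at 4000 rpm for 5 min at 4 °C and protein-precipitated. Plasma was quantified by LC/MS/MS in SRM mode with an internal standard. PK parameters came from noncompartmental analysis.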

[7] = Mean residence time in Sprague-Dawley rat at 2.5 mg/kg, iv by LC-MS/MS method; type: ADME, organism-based; details: in vivo; procedure, shortened: as §2
[8] = Apparent volume of distribution in Sprague-Dawley rat at 2.5 mg/kg, iv by LC-MS/MS method; type: ADME, organism-based; details: in vivo, read-out: Vz; procedure, shortened: as §2
[9] = Half life in Sprague-Dawley rat at 10 mg/kg, po by LC-MS/MS method; type: ADME, organism-based; details: in vivo; procedure, shortened: as §2
[10] = Cmax in Sprague-Dawley rat at 10 mg/kg, po by LC-MS/MS method; type: ADME, organism-based; set-up: dose 10 mg/kg, route oral; details: in vivo; procedure, shortened: as §2
[11] = AUC (0 to t) in Sprague-Dawley rat at 10 mg/kg, po by LC-MS/MS method; type: ADME, organism-based; details: in vivo; procedure, shortened: as §2
[12] = Oral bioavailability in Sprague-Dawley rat at 10 mg/kg by LC-MS/MS method; type: ADME, organism-based; details: in vivo; procedure, shortened: as §2
[13] = Cmax in Sprague-Dawley rat at 2.5 mg/kg, iv by LC-MS/MS method; type: ADME, organism-based; set-up: dose 2.5 mg/kg, route intravenous; details: in vivo; procedure, shortened: as §2
[14] = Tmax in Sprague-Dawley rat at 10 mg/kg, po by LC-MS/MS method; type: ADME, organism-based; details: in vivo; procedure, shortened: as §2
[15] = Mean residence time in Sprague-Dawley rat at 10 mg/kg, po by LC-MS/MS method; type: ADME, organism-based; details: in vivo; procedure, shortened: as §2
Rattus norvegicus = test: Apparent volume of distribution in Sprague-Dawley rat at 10 mg/kg, po by LC-MS/MS method; type: ADME, organism-based; details: in vivo; procedure, shortened: as §2
[16] = AUC (0 to t) in Sprague-Dawley rat at 2.5 mg/kg, iv by LC-MS/MS method; type: ADME, organism-based; details: in vivo; procedure, shortened: as §2
[17] = Half life in Sprague-Dawley rat at 2.5 mg/kg, iv by LC-MS/MS method; type: ADME, organism-based; details: in vivo; procedure, shortened: as §2
[18] = Clearance in Sprague-Dawley rat at 2.5 mg/kg, iv by LC-MS/MS method; type: ADME, organism-based; details: in vivo; procedure, shortened: as §2
[19] = Tmax in Sprague-Dawley rat at 2.5 mg/kg, iv by LC-MS/MS method; type: ADME, organism-based; details: in vivo; procedure, shortened: as §2

Sequence of Tyrosine-protein kinase BTK (Q06187 whole entry): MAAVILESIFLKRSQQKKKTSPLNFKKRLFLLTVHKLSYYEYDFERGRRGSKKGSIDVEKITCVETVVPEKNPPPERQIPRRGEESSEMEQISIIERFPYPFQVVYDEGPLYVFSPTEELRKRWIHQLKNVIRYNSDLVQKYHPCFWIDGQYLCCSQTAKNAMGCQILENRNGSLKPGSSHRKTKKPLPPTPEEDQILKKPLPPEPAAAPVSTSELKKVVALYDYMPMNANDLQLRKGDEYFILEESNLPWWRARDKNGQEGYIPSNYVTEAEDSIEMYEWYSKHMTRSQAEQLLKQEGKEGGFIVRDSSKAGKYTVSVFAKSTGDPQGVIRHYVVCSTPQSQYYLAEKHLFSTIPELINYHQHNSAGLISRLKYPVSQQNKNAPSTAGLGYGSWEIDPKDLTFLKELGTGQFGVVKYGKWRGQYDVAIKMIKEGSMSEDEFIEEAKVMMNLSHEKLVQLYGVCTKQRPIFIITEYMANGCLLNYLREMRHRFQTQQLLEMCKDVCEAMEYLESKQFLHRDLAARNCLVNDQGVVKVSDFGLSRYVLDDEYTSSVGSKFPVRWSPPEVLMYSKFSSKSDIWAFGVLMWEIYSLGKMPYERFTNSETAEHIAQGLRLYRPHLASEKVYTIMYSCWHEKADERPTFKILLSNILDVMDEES

## COCCCn1cc(-c2cnc(N)c3c(-c4ccc(Oc5ccccc5)cc4)csc23)cn1
[1]
  IC50: 280 nM

## CCn1cc(-c2cnc(N)c3c(-c4ccc(Oc5ccccc5)cc4)csc23)cn1
[1]
  IC50: 176 nM

## Cn1cc(-c2cnc(N)c3c(-c4ccc(Oc5ccccc5)cc4)csc23)cn1
[2]
  IC50: 343 nM
[1]
  IC50: 107 nM
[3]
  IC50: > 10000 nM
[4]
  IC50: > 10000 nM
[5]
  IC50: > 10000 nM

## CNC(=O)Cn1cc(-c2cnc(N)c3c(-c4cccc(C(=O)Nc5ccccc5)c4)csc23)cn1
[1]
  IC50: 291 nM

## CNC(=O)Cn1cc(-c2cnc(N)c3c(-c4ccc(C(=O)Nc5ccccc5)cc4)csc23)cn1
[1]
  IC50: 137 nM

## COc1ccc2cc(-c3cnc(N)c4c(-c5ccc(Oc6ccccc6)cc5)csc34)ccc2c1
[1]
  IC50: > 10000 nM

## Nc1ncc(-c2ccc(Oc3ccccc3)cc2)c2scc(-c3ccc(Oc4ccccc4)cc3)c12
[1]
  IC50: > 10000 nM

## Nc1ncc(-c2ccncc2)c2scc(-c3ccc(Oc4ccccc4)cc3)c12
[1]
  IC50: 1950 nM

## Nc1ncc(-c2ccccc2)c2scc(-c3ccc(Oc4ccccc4)cc3)c12
[1]
  IC50: > 10000 nM

## CNC(=O)Cn1cc(-c2cnc(N)c3c(-c4ccc(Oc5ccccc5)cc4)csc23)cn1
[6]
  CL/F: 145 mL/min/kg
[7]
  MRT: 25.8 min
[8]
  Vd: 0.9 L/kg
[9]
  half-life: 60.6 min
[10]
  Cmax: 856 ng/mL
[11]
  AUC(0-t): 1370 ng·h/mL
[12]
  bioavailability: 23.4%
[13]
  Cmax: 2550 ng/mL
[14]
  Tmax: 40.2 min
[2]
  IC50: 284 nM
[1]
  IC50: 12.8 nM
[3]
  IC50: > 10000 nM
[4]
  IC50: > 10000 nM
[15]
  MRT: 88.8 min
Rattus norvegicus
  Vz: 13.3206 L/kg
[5]
  IC50: > 10000 nM
[16]
  AUC(0-t): 1460 ng·h/mL
[17]
  half-life: 21.6 min
[18]
  clearance: 28.6 mL/min/kg
[19]
  Tmax: 6.6 min

## Nc1ncc(-c2cn[nH]c2)c2scc(-c3ccc(Oc4ccccc4)cc3)c12
[1]
  IC50: 1050 nM

## Nc1ncc(-c2ccc(N3CCOCC3)cc2)c2scc(-c3ccc(Oc4ccccc4)cc3)c12
[1]
  IC50: 2300 nM

## Nc1ncc(C2CC2)c2scc(-c3ccc(Oc4ccccc4)cc3)c12
[1]
  IC50: > 10000 nM

## CCCCn1cc(-c2cnc(N)c3c(-c4ccc(Oc5ccccc5)cc4)csc23)cn1
[1]
  IC50: 387 nM

## CN(C)S(=O)(=O)n1cc(-c2cnc(N)c3c(-c4ccc(Oc5ccccc5)cc4)csc23)cn1
[1]
  IC50: 528 nM

## CC(=O)n1cc(-c2cnc(N)c3c(-c4ccc(Oc5ccccc5)cc4)csc23)cn1
[1]
  IC50: 454 nM

## Nc1ncc(-c2ccco2)c2scc(-c3ccc(Oc4ccccc4)cc3)c12
[1]
  IC50: 767 nM

## CCCCc1cnc(N)c2c(-c3ccc(Oc4ccccc4)cc3)csc12
[1]
  IC50: > 10000 nM

## CNC(=O)Cn1cc(-c2cnc(N)c3c(-c4ccc(NC(=O)c5cccc(Cl)c5)cc4)csc23)cn1
[1]
  IC50: 409 nM

## Cn1cc(-c2cnc(N)c3c(-c4ccc(NC(=O)c5cccc(Cl)c5)cc4)csc23)cn1
[1]
  IC50: 421 nM

## Nc1ncc(-c2cnn(Cc3ccccc3)c2)c2scc(-c3ccc(Oc4ccccc4)cc3)c12
[1]
  IC50: 699 nM
